The nature of series [1]: Inhibition of His-tagged catalytic domain Trypanosoma brucei brucei PDEB1 expressed in baculovirus infected insect Sf21 cells.
Series [2] can be described thus: Inhibition of His-tagged catalytic domain Trypanosoma brucei brucei PDEB2 expressed in baculovirus infected insect Sf21 cells.
In series [3] the test system is Trypanosoma brucei brucei. Description: Antitrypanosomal activity against blood stream Trypanosoma brucei brucei 427 after 48 hrs by Alamar blue assay. The following applies: Trypanosoma brucei, 427, 48 h. Type of series: functional, organism-based. Background: Alamar Blue is a resazurin reagent that responds to reducing activity.
In series [4] the test system is Trypanosoma brucei brucei. Kind of series: Cytotoxicity against Trypanosoma brucei brucei at 100 uM.
Series [5] is described as follows: Inhibition of His-tagged catalytic domain Trypanosoma brucei brucei PDEB1 expressed in baculovirus infected insect Sf21 cells at 100 uM. The gist of the method:
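Inhibitor preincubated 10 min before substrate, final DMSO 2%, 5% or 10%. BioMol green phosphate read at 620nm. Initial-velocity change versus vehicle; mean of ≥3 independent experiments.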

A short description of series [6]: Inhibition of His-tagged catalytic domain Trypanosoma brucei brucei PDEB1 expressed in baculovirus infected insect Sf21 cells at 10 uM. The gist of the method: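 Single-concentration screen of purified His-tagged TbrPDEB1 catalytic domain (0.25 µg) at 37°C in 10 mM Tris pH 7.4, 0.2 mg/ml BSA, 10 mM MgCl2, 25 µM cAMP and excess 5'-nucleotidase. Inhibitor in DMSO (2%, 5% or 10% final) preincubated 10 min before substrate. BioMol green phosphate read-out at 620 nm; percent inhibition of initial velocity versus vehicle control.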

By IC50 is commonly meant the midpoint of a concentration-inhibition curve. A high value points to lower potency. In the case of `COc1ccc(C2CNC(=O)C2)cc1OC1CCCC1` (stereo unspecified) [ROLIPRAM], the IC50 in series [1] was > 100 µM.

Regarding `CS(=O)(=O)Oc1ccc2c(NC(N)=O)c(C(=O)c3ccc(Cl)cc3Cl)oc2c1`, the IC50 in series [2] and in series [1] was > 10 µM throughout.

As usually defined, the EC50 is the concentration giving half of the maximal effect. A high value points to weaker potency. `COc1cc(C(=O)Nc2c(Cl)cncc2Cl)cc(OC)c1OC`: the EC50 in series [3] is > 100 µM. In series [4], this molecule returned an Activity of 10%. In addition, in series [1], the IC50 was > 100 µM.

In the case of `CCOc1ccc(C(=O)Nc2c(Cl)cncc2Cl)cc1OCC`, the IC50 in series [1] was > 100 µM.

As a reminder, the inhibition is how much of the control response was suppressed. A higher inhibition goes with a strong effect. For `OCCN(CCO)c1nc(N2CCCCC2)c2nc(N(CCO)CCO)nc(N3CCCCC3)c2n1` [DIPYRIDAMOLE], in series [5], the inhibition is > 50%. This molecule also gave an IC50 in series [1] of 72 µM.

On to `COc1ccc(C(=O)Nc2c(Cl)cncc2Cl)c(Cl)c1OC`, for which, in series [1], the IC50 was > 100 µM.

Regarding `Cc1noc(/C(=C/c2cccc(-c3cc(C(C)(C)S(C)(=O)=O)cc4cccnc34)c2)c2ccc(S(C)(=O)=O)cc2)n1`, in series [6], the inhibition is > 50%.

For `COc1cccc(Nc2c(C(N)=O)cnc3c(C)cc(S(=O)(=O)c4cccc(C(=O)N(C)C)c4)cc23)c1`, the inhibition in series [6] was > 50%.

As to `COc1ccc(C(=O)Nc2c(Cl)cncc2Cl)cc1OCc1ccccc1`, a half-maximal effect in series [3] (EC50) was put at 10.1 µM. The IC50 is 11.2 µM in series [2] and 12.5 µM in series [1].

`COc1cc2c(cc1OC)-c1c/c(=N\c3c(C)cc(C)cc3C)n(C)c(=O)n1CC2` [TREQUINSIN] gave an EC50 in series [3] of 5.8 µM. For the same molecule, the IC50 in series [2] came out at 25.4 µM; in series [1], 12 µM. For the same molecule, the inhibition in series [5] was > 50%.

Molecule `COc1ccc(C(=O)Nc2c(Cl)cncc2Cl)cc1OC1CCCC1` registered an EC50 in series [3] of 9.57 µM. In addition, the IC50 in series [2] amounted to 11.4 µM; in series [1], 4.7 µM. Besides, the inhibition in series [5] was > 50%.

For the molecule `COc1ccc(C(=O)Nc2c(Cl)cncc2Cl)cc1OC`, the IC50 in series [2] and in series [1] was > 100 µM in each case.

For the molecule `COc1cc(Cl)c(C(=O)Nc2c(Cl)cncc2Cl)cc1OC`, the IC50 in series [1] is > 100 µM.

As to `CCCCOc1cc(CC2CNC(=O)N2)ccc1OC` (stereo unspecified) [RO-201724], the IC50 in series [1] is > 100 µM.

As to `CCCOc1cc(C(=O)Nc2c(Cl)cncc2Cl)ccc1OC`, the midpoint of the response in series [3], the EC50, lay at 13 µM. The IC50 in series [2] was found to be 9.4 µM; in series [1] it was 13.6 µM.

On to `COc1cc2ncnc(N3CC[C@@H](Oc4cnc5ccccc5n4)C3)c2cc1OC`, for which the inhibition in series [5] was > 55%.

Regarding `CCOc1cc(C(=O)Nc2c(Cl)cncc2Cl)ccc1OC`, the IC50 came out at 34 µM in series [2] and 16.5 µM in series [1].

Turning to `O=C(Nc1c(Cl)cncc1Cl)c1ccc(OC(F)F)c(OCC2CC2)c1` [ROFLUMILAST], in series [1], the IC50 is > 100 µM.

The molecule `CCCCOc1cc(C(=O)Nc2c(Cl)cncc2Cl)ccc1OC` had an EC50 in series [3] of 17.7 µM. Moreover, the 50% inhibitory concentration (IC50) in series [2] was 14.3 µM; in series [1], 7.7 µM.

Regarding `COc1cc(C(=O)Nc2c(Cl)cncc2Cl)ccc1OC(C)=O`, the IC50 in series [1] was > 100 µM.

`COc1ccc(C(=O)Nc2c(Cl)cncc2Cl)cc1OC(C)C`: in series [3], the EC50 was determined as 27.6 µM. The half-inhibitory concentration (IC50) in series [2] and in series [1] was > 30 µM each time.

The values are drawn from ChEMBL document CHEMBL1921779, “Pharmacological validation of Trypanosoma brucei phosphodiesterases B1 and B2 as druggable targets for African sleeping sickness” (J Med Chem, 2011).
